From ChEMBL document CHEMBL3808278, “Design, Synthesis, and Biological Evaluation of Imidazo[1,5-a]quinoline as Highly Potent Ligands of Central Benzodiazepine Receptors” (J Med Chem, 2016)
Activity calls are given as the source filed them. The calls are words filed in the database; no cut-off is given here.

Organism: Bos taurus
Assay: Selectivity ratio, ratio of Ki for central-type benzodiazepine receptor in bovine cortical membrane to Ki for central-type benzodiazepine receptor in bovine cortical membrane in presence of 50 uM of GABA
Assay type: cell membranes
Conditions: not given

Row | Structure (SMILES) | Ratio Ki
1 | CC(=O)N1Cc2c(C(=O)OC(C)(C)C)ncn2-c2ccc(F)cc21 | 1
2 | C#CCN(C)C(=O)c1c(C)c2c(C(=O)OCC)ncn2c2ccccc12 | 1
3 | CCCN(CCC)C(=O)c1c(C)c2c(C(=O)OC(C)(C)C)ncn2c2ccccc12 | 1.1
4 | CCOC(=O)c1ncn2c1c(C)c(C(=O)OC(C)(C)C)c1ccccc12 | 1.4
5 | CC(=O)N1Cc2c(C(=O)OC(C)(C)C)ncn2-c2ccccc21 | 0.98
6 | CC(C)(C)OC(=O)c1ncn2c1cc(-c1ccccc1)c1ccccc12 | 0.8
7 | CN(Cc1ccccc1)C(=O)c1cc2c(C(=O)OC(C)(C)C)ncn2c2ccccc12 | 0.98
8 | CCOC(=O)c1ncn2c1cc(C(=O)N(C)C)c1ccccc12 | 1.3
9 | CCOC(=O)c1ncn2c1cc(-c1ccccc1)c1ccccc12 | 0.9
10 | CN1C(=O)CN=C(c2ccccc2F)c2cc([N+](=O)[O-])ccc21 [FLUNITRAZEPAM] | 1.68
11 | CCOC(=O)c1ncn2c1CN(C(C)=O)c1cc(F)ccc1-2 | 0.75
12 | CCCc1c(C(=O)N(CCC)CCC)c2ccccc2n2cnc(C(=O)OC(C)(C)C)c12 | 1
13 | CCOC(=O)c1ncn2c1c(C)c(C(=O)O)c1ccccc12 | 1.2
14 | CCOC(=O)c1ncn2c1CN(C(C)=O)c1ccccc1-2 | 0.9
15 | CCCc1c(C(=O)N(CCC)CCC)c2ccccc2n2cnc(C(=O)OCC)c12 | 1.1
16 | CCOC(=O)c1ncn2c1c(CO)c(-c1ccccc1)c1ccccc12 | 1.18

Organism: Rattus norvegicus
Assay: Partial agonist activity at central-type benzodiazepine receptor in Sprague-Dawley rat cerebrocortical synaptoneurosomes assessed as increase in 36Cl- influx after 10 secs by liquid-phase scintillation beta-counting method
Conditions: not given

Row | Structure (SMILES) | Activity
17 | CC(=O)N1Cc2c(C(=O)OC(C)(C)C)ncn2-c2ccc(F)cc21 | Active
18 | CCOC(=O)c1ncn2c1c(C)c(C(=O)OC(C)(C)C)c1ccccc12 | Active
19 | CCOC(=O)c1ncn2c1cc(C(=O)N(C)C)c1ccccc12 | Active
20 | CCOC(=O)c1ncn2c1CN(C(C)=O)c1cc(F)ccc1-2 | Active
21 | CCOC(=O)c1ncn2c1c(C)c(C(=O)O)c1ccccc12 | Active
22 | CCOC(=O)c1ncn2c1c(CO)c(-c1ccccc1)c1ccccc12 | Active

Tested on: Brain
Assay: Neuroprotective activity against oxygen-glucose deprivation and reoxygenation-induced injury in Sprague-Dawley rat brain cortical slices assessed as maximum recovery in LDH release at 5 uM treated during 90 mins of reperfusion phase measured after 90 mins by spetrophotometric method
Assay type: functional
Conditions: not given
Summary of the method: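 Rat brain cortical slices in ACSF underwent 30 min oxygen/glucose deprivation, then 90 min reoxygenated ACSF (reperfusion). Controls were kept 120 min in ACSF. Compounds (0.1–100 µM) were added only during reperfusion, and LDH release was measured. Data are means ± SEM of at least 4 experiments, analysed by ANOVA with Dunnett post test. The effective concentration is that giving the largest reduction, and recovery is the % reversion at that concentration.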

Row | Structure (SMILES) | Activity [%]
23 | CCOC(=O)c1ncn2c1c(CO)c(-c1ccccc1)c1ccccc12 | 39.5

Organism: Rattus norvegicus
Assay: Selectivity ratio, ratio of Ki for central-type benzodiazepine receptor in rat cortical membrane to Ki for central-type benzodiazepine receptor in rat cortical membrane in presence of 50 uM of GABA
Assay type: cell membranes
Conditions: not given
Summary of the method: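 GABA ratio is Ki without GABA divided by Ki with 50 µM GABA, from [3H]flumazenil competition binding in cortical membranes. Per the table footnote, ratio values were obtained in rat cortical membranes.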

Row | Structure (SMILES) | Ratio Ki
24 | CCOC(=O)c1ncn2c1cc(C(=O)N(C)Cc1ccccc1)c1cc(Br)ccc12 | 0.9
25 | CCOC(=O)c1ncn2c1cc(C(=O)N(C)Cc1ccccc1)c1cc(C#C[Si](C)(C)C)ccc12 | 0.99
26 | C#Cc1ccc2c(c1)c(C(=O)N(C)Cc1ccccc1)cc1c(C(=O)OCC)ncn12 | 0.95

Tested on: Mus musculus
Assay: Antiamnestic activity in mouse assessed as prevention of scopalamine-induced amnesia at 10 mg/kg, po administered 30 mins before test by passive avoidance test
Assay type: functional, organism-based
Conditions: not given
Summary of the method: (§1)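 Passive avoidance in mice: compounds were given per os 30 min before the test, and scopolamine 1.5 mg kg-1 i.p. immediately after the punishment. Read-out was time recorded during the retention session. Values are mean ± SEM of at least 10 mice, compared with vehicle-treated animals.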

Row | Structure (SMILES) | Activity
27 | CCCN(CCC)C(=O)c1c(C)c2c(C(=O)OC(C)(C)C)ncn2c2ccccc12 | Active

Organism: Rattus norvegicus
Assay: Inverse agonist activity at central-type benzodiazepine receptor in Sprague-Dawley rat cerebrocortical synaptoneurosomes assessed as decrease in 36Cl- flow after 10 secs by liquid-phase scintillation beta-counting method
Conditions: not given

Row | Structure (SMILES) | Activity
28 | CC(C)(C)OC(=O)c1ncn2c1cc(-c1ccccc1)c1ccccc12 | Active

Organism: Rattus norvegicus
Assay: Partial inverse agonist activity at central-type benzodiazepine receptor in Sprague-Dawley rat cerebrocortical synaptoneurosomes assessed as decrease in 36Cl- flow after 10 secs by liquid-phase scintillation beta-counting method
Conditions: not given

Row | Structure (SMILES) | Activity
29 | CCOC(=O)c1cc2c(cn1)[nH]c1ccccc12 | Active
30 | CN1C(=O)CN=C(c2ccccc2F)c2cc([N+](=O)[O-])ccc21 [FLUNITRAZEPAM] | Active
31 | CCOC(=O)c1ncn2c1CN(C(C)=O)c1cc(F)ccc1-2 | Active

Tested on: Mus musculus
Assay: Antiamnestic activity in scopolamine induced mouse amnesia model assessed as time of retention session in light box at 30 mg/kg, po administered 30 mins before test by passive avoidance test (reference value: 44.8 +/- 8.1 secs)
Assay type: functional
Conditions: not given
Summary of the method: as §1

Row | Structure (SMILES) | Activity
32 | CCOC(=O)c1ncn2c1cc(C(=O)N(C)C)c1ccccc12 | inactive

Organism: Rattus norvegicus
Assay: Antagonist activity at central-type benzodiazepine receptor in Sprague-Dawley rat cerebrocortical synaptoneurosomes assessed as decrease in 36Cl- flow after 10 secs by liquid-phase scintillation beta-counting method
Conditions: not given

Row | Structure (SMILES) | Antagonist activity
33 | CCOC(=O)c1ncn2c1cc(C(=O)N(C)Cc1ccccc1)c1cc(Br)ccc12 | Active
34 | CCOC(=O)c1ncn2c1cc(C(=O)N(C)Cc1ccccc1)c1cc(C#C[Si](C)(C)C)ccc12 | Active
35 | CC(=O)N1Cc2c(C(=O)OC(C)(C)C)ncn2-c2ccc(F)cc21 | Active
36 | C#CCN(C)C(=O)c1c(C)c2c(C(=O)OCC)ncn2c2ccccc12 | Active
37 | CCCN(CCC)C(=O)c1c(C)c2c(C(=O)OC(C)(C)C)ncn2c2ccccc12 | Active
38 | CC(=O)N1Cc2c(C(=O)OC(C)(C)C)ncn2-c2ccccc21 | Active
39 | CN(Cc1ccccc1)C(=O)c1cc2c(C(=O)OC(C)(C)C)ncn2c2ccccc12 | Active
40 | CCOC(=O)c1ncn2c1cc(-c1ccccc1)c1ccccc12 | Active
41 | CCCc1c(C(=O)N(CCC)CCC)c2ccccc2n2cnc(C(=O)OC(C)(C)C)c12 | Active
42 | C#Cc1ccc2c(c1)c(C(=O)N(C)Cc1ccccc1)cc1c(C(=O)OCC)ncn12 | Active
43 | CCOC(=O)c1ncn2c1CN(C(C)=O)c1ccccc1-2 | Active
44 | CCCc1c(C(=O)N(CCC)CCC)c2ccccc2n2cnc(C(=O)OCC)c12 | Active

Tested on: Mus musculus
Assay: Anxiolytic activity in mouse assessed as increase in time spent in light box at 1 mg/kg, po administered 30 mins before test by light-dark box test
Assay type: functional, organism-based
Conditions: not given
Summary of the method: (§2)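 Light-dark box in mice measured time in the light compartment. Compounds were given per os 30 min before testing, and diazepam 1 mg kg-1 subcutaneously as reference. Values are mean ± SEM of at least 10 mice, compared with vehicle-treated animals.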

Row | Structure (SMILES) | Activity
45 | CCCN(CCC)C(=O)c1c(C)c2c(C(=O)OC(C)(C)C)ncn2c2ccccc12 | Active

Organism: Mus musculus
Assay: Myorelaxant effect in mouse assessed as effect on motor coordination after 30 mins by rotarad test
Assay type: organism-based
Conditions: in vivo, 0.5 h
Summary of the method: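 Rota-rod test of motor coordination in mice, with compounds given per os 30 min before testing. Values are mean ± SEM of at least 10 mice.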

Row | Structure (SMILES) | Activity
46 | CCCN(CCC)C(=O)c1c(C)c2c(C(=O)OC(C)(C)C)ncn2c2ccccc12 | Non-toxic
47 | CCOC(=O)c1ncn2c1cc(C(=O)N(C)C)c1ccccc12 | Non-toxic

Organism: Homo sapiens
Assay: Selectivity ratio, ratio of Ki for central-type benzodiazepine receptor in human cortical membrane to Ki for central-type benzodiazepine receptor in human cortical membrane in presence of 50 uM of GABA
Assay type: cell membranes
Conditions: not given

Row | Structure (SMILES) | Ratio Ki
48 | CC(=O)N1Cc2c(C(=O)OC(C)(C)C)ncn2-c2ccc(F)cc21 | 1
49 | CC(=O)N1Cc2c(C(=O)OC(C)(C)C)ncn2-c2ccccc21 | 1.04
50 | CN1C(=O)CN=C(c2ccccc2F)c2cc([N+](=O)[O-])ccc21 [FLUNITRAZEPAM] | 1.61
51 | CCOC(=O)c1ncn2c1CN(C(C)=O)c1cc(F)ccc1-2 | 0.95

Target: not listed separately
Assay: Displacement of [3H]-flumazenil from central-type benzodiazepine receptor in human cortical membrane after 90 mins by liquid-phase scintillation beta-counting method
Assay type: cell membranes
Conditions: not given
Summary of the method: (§3)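 Competition binding against radiolabelled antagonist [3H]flumazenil in cortical membranes (bovine; human where listed); Ki reported as mean ± SEM of three independent determinations.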

Row | Structure (SMILES) | Ki [nM]
52 | CC(=O)N1Cc2c(C(=O)OC(C)(C)C)ncn2-c2ccc(F)cc21 | 2
53 | CC(=O)N1Cc2c(C(=O)OC(C)(C)C)ncn2-c2ccccc21 | 7.7
54 | CN1C(=O)CN=C(c2ccccc2F)c2cc([N+](=O)[O-])ccc21 [FLUNITRAZEPAM] | 6.4
55 | CCOC(=O)c1ncn2c1CN(C(C)=O)c1cc(F)ccc1-2 | 2.7
56 | CCOC(=O)c1ncn2c1CN(C(C)=O)c1ccccc1-2 | 33
57 | CCOC(=O)c1ncn2c1c(CO)c(-c1ccccc1)c1ccccc12 | 2

Tested on: Mus musculus
Assay: Neurotoxicity in mouse assessed as effect on neurological and muscular abilities at 10 mg/kg, po after 30 mins by Hole-Board test
Assay type: toxicity, organism-based
Conditions: in vivo, 0.5 h
Summary of the method: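 Hole-board test 30 min after oral dosing at 10 mg kg-1 counted movements (motor activity) and head inspections (exploratory activity). Values are mean ± SEM of at least 10 mice, compared with vehicle controls.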

Row | Structure (SMILES) | Activity
58 | CCCN(CCC)C(=O)c1c(C)c2c(C(=O)OC(C)(C)C)ncn2c2ccccc12 | Non-toxic
59 | CCOC(=O)c1ncn2c1cc(C(=O)N(C)C)c1ccccc12 | Non-toxic

Tested on: Mus musculus
Assay: Anxiolytic activity against mouse assessed as increase in time spent in light box at 10 mg/kg, po administered 30 mins before test by light-dark box test
Assay type: functional, organism-based
Conditions: not given
Summary of the method: as §2

Row | Structure (SMILES) | Activity
60 | CCCN(CCC)C(=O)c1c(C)c2c(C(=O)OC(C)(C)C)ncn2c2ccccc12 | Active
61 | CCOC(=O)c1ncn2c1cc(C(=O)N(C)C)c1ccccc12 | Active

Target: not listed separately
Assay: Displacement of [3H]-flumazenil from central-type benzodiazepine receptor in bovine cortical membrane after 90 mins by liquid-phase scintillation beta-counting method
Assay type: cell membranes, Bos taurus
Conditions: not given
Summary of the method: as §3

Row | Structure (SMILES) | Ki [nM]
62 | CC(=O)N1Cc2c(C(=O)OC(C)(C)C)ncn2-c2ccc(F)cc21 | 1
63 | C#CCN(C)C(=O)c1c(C)c2c(C(=O)OCC)ncn2c2ccccc12 | 1.2
64 | CCCN(CCC)C(=O)c1c(C)c2c(C(=O)OC(C)(C)C)ncn2c2ccccc12 | 1
65 | CCOC(=O)c1ncn2c1c(C)c(C(=O)OC(C)(C)C)c1ccccc12 | 1
66 | CC(=O)N1Cc2c(C(=O)OC(C)(C)C)ncn2-c2ccccc21 | 7.3
67 | CC(C)(C)OC(=O)c1ncn2c1cc(-c1ccccc1)c1ccccc12 | 55
68 | CN(Cc1ccccc1)C(=O)c1cc2c(C(=O)OC(C)(C)C)ncn2c2ccccc12 | 14
69 | CCOC(=O)c1ncn2c1cc(C(=O)N(C)C)c1ccccc12 | 8.2
70 | CCOC(=O)c1ncn2c1cc(-c1ccccc1)c1ccccc12 | 42
71 | CN1C(=O)CN=C(c2ccccc2F)c2cc([N+](=O)[O-])ccc21 [FLUNITRAZEPAM] | 5.2
72 | CCOC(=O)c1ncn2c1CN(C(C)=O)c1cc(F)ccc1-2 | 2.2
73 | CCCc1c(C(=O)N(CCC)CCC)c2ccccc2n2cnc(C(=O)OC(C)(C)C)c12 | 1440
74 | CCOC(=O)c1ncn2c1c(C)c(C(=O)O)c1ccccc12 | 105
75 | CCOC(=O)c1ncn2c1CN(C(C)=O)c1ccccc1-2 | 25
76 | CCCc1c(C(=O)N(CCC)CCC)c2ccccc2n2cnc(C(=O)OCC)c12 | 34
77 | CCOC(=O)c1ncn2c1c(CO)c(-c1ccccc1)c1ccccc12 | 1.8

Target: not listed separately
Assay: Binding affinity to rat cortical membrane central-type benzodiazepine receptor measured after 90 mins by liquid-phase scintillation beta-counting method
Conditions: not given

Row | Structure (SMILES) | Ki [nM]
78 | CCOC(=O)c1ncn2c1cc(C(=O)N(C)Cc1ccccc1)c1cc(Br)ccc12 | 24
79 | CCOC(=O)c1ncn2c1cc(C(=O)N(C)Cc1ccccc1)c1cc(C#C[Si](C)(C)C)ccc12 | 510
80 | C#Cc1ccc2c(c1)c(C(=O)N(C)Cc1ccccc1)cc1c(C(=O)OCC)ncn12 | 161
